A short description of this data set: Toxicity liver stage against HepG2, at 10uM. The data set is classed as cell-based. More on the design: test concentration 10 uM, cell line HepG2-A16-CD81EGFP. The settings on record: human, HepG2-A16-CD81EGFP cells; read-out: INHIBITION
Put shortly: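 Uninfected HepG2-A16-CD81EGFP cells, 3 × 10^3 per well, 1536-well, plated on prespotted compound at 10 μM final, parasite-free screening media added to match infected plates; puromycin 10 μM positive, DMSO 0.5% negative; run in parallel with 48 h PbLuc assay at 37 °C, 5% CO2; viability by CellTiter-Glo luminescence, normalized to controls.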
Take `CC(C)c1ccc(-n2ncc(C(=O)N(C)C3CCN(C)CC3)c2N)cc1`: the cytotoxicity at 10 µM was -6.57%.
Take `COCCn1/c(=N\C(=O)CN(C)S(C)(=O)=O)sc2cc(C)ccc21`: the cytotoxicity at 10 µM is -11.7%.
The figure for `O=C(Cc1ccc(Br)cc1)N1CC(S(=O)(=O)C2CCCCC2)C1` is -1.13%; for `CCN1C(=O)C[C@@H]2[C@@H]1CCN2S(=O)(=O)c1cccc(C)c1` it is 1.29%; for `CNC(=O)CN1C(=O)CCC12CCCN(Cc1ccccc1F)C2` (configuration not stated) it is 4.76%.
`Cc1cccc(CN2CC3C[C@]3(NC(=O)c3ccco3)C2)n1` (some centres not stated): the cytotoxicity at 10 µM was -142%.
The figure for `O=C(c1cscn1)N1CCCC12CCCN(S(=O)(=O)c1ccccc1)C2` (configuration not stated) is 4.35%; for `O=C(C1CCCC1)N1CCO[C@@H]2CNC[C@@H]21` it is 8.34%.
In the case of `CN1CCN(C(=O)c2cc3c(s2)CCN3C(=O)C2CC2)CC1` it was 8.52%; in that of `Cc1ccc(CC(=O)N2CCn3cc(Cn4cncn4)nc3C2)cc1`, -138%; in that of `Cc1c(C(=O)O)cnn1-c1ccc(-c2nc(C(C)(C)C)no2)cn1`, 7.19%.
For `O=C(c1cn(-c2ccccc2Cl)nn1)N1CCSCC1`, the cytotoxicity at 10 µM is 8.24%.
In the case of `COCc1ncn2c1CN(C(=O)C1CC=CC1)CC2` it was -5.09%; in that of `Cn1cc(-c2cnc(N3CCOCC3)nc2)cc1C(=O)O`, -14.6%.
In the case of `COc1ccccc1N1CCN(C(=O)Cn2nc(C)c(Cl)c2C)CC1` it was 0.808%.
Consider `CCCc1nc(Nc2cccc(C(N)=O)c2)c2c(n1)c(C)nn2CC`, for which the cytotoxicity at 10 µM came out at 3.31%.
The figure for `O=C(Nc1cc(-c2cccnc2)no1)C1CCC1` is 2.82%; for `CC1(Cc2ccc(Cl)cc2)Cc2cc(CCC(=O)O)ccc2O1` (configuration not stated) it is 2.79%.
In the case of `Cc1nn(C)c(C)c1-c1cnc(C2CCCN(C)C2)cn1` (configuration not stated) it was -8.8%; in that of `O=C(Cc1ccon1)N1CCc2cc(Br)sc2C1`, 1.69%; in that of `O=C(NC1CC1)N(CCc1ccccc1)C1CCOC1` (configuration not stated), -1.41%.
With `CCc1nc(CSCc2csc(CS(C)(=O)=O)n2)cs1`, the cytotoxicity at 10 µM was -6.79%.
In the case of `Cc1cccc(-c2ccc(C(=O)N3CCSCC3)c(=O)[nH]2)c1` it was 6.99%; in that of `Cn1cc(CNC2CCCOc3c2ccc2ccccc32)cn1` (configuration not stated), 5.7%.
As for `OC1(CNc2ccc(Br)cn2)CCC1`, the cytotoxicity at 10 µM was determined as 6.59%.
With `CC1CCCCN1C(=O)COc1nc(C(C)(C)C)no1` (configuration not stated), the cytotoxicity at 10 µM is -3.22%.
In the case of `CN1CCOC(CNCC(=O)NCCc2ccc3c(c2)OCCO3)C1` (configuration not stated) it was -10.2%; in that of `CC(C)CCN(c1cn[nH]c1)S(=O)(=O)c1cccc(C#N)c1`, 7.95%; in that of `CC(C)c1noc(C(C)N2CCN(CCc3ccncc3)CC2)n1` (configuration not stated), 2.16%.
Take `CNS(=O)(=O)Cc1ccc(CNc2ccc(C#N)cn2)cc1`: the cytotoxicity at 10 µM is -6.87%.
The figure for `O=C(c1cc(C2CC2)[nH]n1)N1CCCN(c2nccs2)CC1` is 6.37%; for `O=C(c1c[nH]c(=O)c(Cl)c1)N1CCc2ccccc2C1` it is -11.1%; for `O=C(NCC(O)COc1ccc(F)cc1)C1(c2ccc(F)cc2)CC1` (configuration not stated) it is 2.71%.
`COc1ccnc(NC(=O)c2cscc2C)c1`: the cytotoxicity at 10 µM is -16%.
In the case of `O=C(NCCc1nnc2n1CCC2)c1ccccc1OC1CCCC1` it was -2.27%; in that of `Cc1ccc(C(=O)NC(CN2CCCC2)c2ccccc2)c(=O)[nH]1` (configuration not stated), -2.32%; in that of `Cc1ccc(NC(=O)CN2CCC(OCC3CCCO3)CC2)c(C)c1` (configuration not stated), -1.7%.
Consider `O=C(Cn1cc(C2CC2)nn1)NC(c1ccc(Cl)cc1)C1CC1` (configuration not stated), for which the cytotoxicity at 10 µM was determined as 2.16%.
In the case of `O=C(CN1CCS(=O)(=O)CC1)NCc1ccccc1F` it was 6.32%.
As for `CCc1nsc(N2CCN(C(=O)c3ccnc(N(C)C)c3)CC2)n1`, the cytotoxicity at 10 µM is -2.48%.
For the compound `Cc1ccc(C)c(OCC(O)Cn2ncc3cnn(C)c(=O)c32)c1` (configuration not stated), the cytotoxicity at 10 µM amounted to 4.45%.
The figure for `CC(C)(NC(=O)c1ccc(-c2ccccc2F)s1)C(N)=O` is 12.7%; for `Cc1cccc(C)c1OCC(=O)NC(C)c1nnc2n1CCC2` (configuration not stated) it is -3.09%.
In the case of `Cc1ccc(S(C)(=O)=O)cc1C(=O)NS(=O)(=O)c1cccs1` it was 0.532%; in that of `CC(C)Cc1nc(CSCC(=O)N2CCC(C)CC2)no1`, 2.25%; in that of `Cc1cc(NCc2csc(-c3ccco3)n2)ccc1C(N)=O`, 20.3%.
Take `CCS(=O)(=O)c1ccc(NCc2csc(C(C)C)n2)cc1`: the cytotoxicity at 10 µM was found to be 8.73%.
As to `CNC(=O)C(C)CN(C)C(=O)Nc1ccc(Cl)cc1-n1cccc1` (configuration not stated), the cytotoxicity at 10 µM worked out at 16.9%.
In the case of `CCCN1CCCCC1C(=O)Nc1ccc(-c2nnc[nH]2)cc1` (configuration not stated) it was 4.64%; in that of `Cc1ccc(CNC(=O)N(Cc2ccccc2F)C2CC2)cn1`, 0.0194%; in that of `CN(CCc1ccccn1)C(=O)C(c1cccnc1)N1CCOCC1` (configuration not stated), 2.03%.
In the case of `COc1ccc(-n2cc(CCO)cn2)cc1C(N)=O` it was 5.97%.
The figure for `CCC[C@H]1CN(S(=O)(=O)c2c(C)noc2C)C[C@@H]1N` is -0.288%; for `Cc1ccccc1C1(O)CCN(C(=O)CCc2cn3ccccc3n2)C1` (configuration not stated) it is -3.18%; for `CC(NC(=O)c1cc2n(n1)CCCN(C)C2)c1cn2ccsc2n1` (configuration not stated) it is -2.51%.
Regarding `CS(=O)(=O)NCC1(O)CCCN(C(=O)CCn2cc(Cl)cn2)CC1` (configuration not stated), the cytotoxicity at 10 µM is -144%.
The figure for `N[C@H]1CN(S(=O)(=O)Cc2ccccc2)C[C@@H]1C1CC1` is -133%; for `O=C(c1cn(-c2ccccc2)nn1)N1CCOCC(O)C1` (configuration not stated) it is 2.35%; for `CO[C@H]1CN(Cc2cc(Cn3cncn3)c(C)cc2C)CC[C@H]1N` it is -7.29%.
In the case of `Cc1ccc(NC2CCCN(CCc3ccccc3)C2)nn1` (configuration not stated) it was 11.7%; in that of `Cc1nc(O)cc(CN2C[C@H](NS(=O)(=O)N(C)C)[C@@H](C3CC3)C2)n1`, -5.01%.
In the case of `Cc1ccc(C(CNC(=O)c2cc(CC(C)C)nn2C)N(C)C)cc1` (configuration not stated) it was -3.34%; in that of `C=C(C)COc1cccc(C(=O)N(CC)Cc2nc(COC)no2)c1`, -18%; in that of `Cc1cc(CNc2ccc(-c3nc(C4CC4)no3)cn2)no1`, 2.55%.
With `Cc1nn(C)c(C)c1CCC(=O)N1CC(c2cccnc2)C1`, the cytotoxicity at 10 µM is -4.84%.
For `CCC(C)N(CC)C(=O)c1ccc2[nH]nnc2c1` (configuration not stated), the cytotoxicity at 10 µM was 10.5%.
In the case of `COc1cccc(OC2CN(C(=O)c3ccoc3C)C2)c1` it was 9.21%; in that of `COCCCN(C)c1nc(-c2ccncc2)nc2c1CCN(C(C)=O)C2`, -1.16%.
The figure for `Cc1noc(C(C)C)c1C(=O)NCc1ccc2c(c1)OCCO2` is 3.24%; for `CN(Cc1cccc(C(N)=O)c1)Cc1nc2c(cnn2C)c(=O)[nH]1` it is -2.97%.
For `CCn1nc2c(cc1=O)CN(Cc1nc(C)c(C)o1)CC2`, the cytotoxicity at 10 µM is -3.59%.
In the case of `CCc1nnc(CN2CCCC2Cn2cc(C)cn2)o1` (configuration not stated) it was -6.64%; in that of `O=C(NCC1CCCOC1)c1ccc(-c2ccccc2)[nH]c1=O` (configuration not stated), -12.2%.
The figure for `Cc1nn(C)c(Cl)c1C1CCCN1C(=O)c1ccoc1C` (configuration not stated) is -8.18%.
As to `Cc1nc(CN2CCN(C(=O)NC(C)Cn3ccnc3)CC2)cs1` (configuration not stated), the cytotoxicity at 10 µM is -5.28%.
On to `Cc1ccc(-c2nc(CNC(C)Cn3cccn3)cs2)o1` (configuration not stated), for which the cytotoxicity at 10 µM is -7.82%.
Consider `Cc1ccc(C(=O)NCc2ccnc(N(C)C)c2)c(C)c1`, for which the cytotoxicity at 10 µM was -11.1%.
In the case of `CC(C)(C)c1nc(CN2CCOC(Cn3cccn3)C2)no1` (configuration not stated) it was -18.5%.
Consider `COCCC(C)NC(=O)c1cc(Br)c2c(c1)OCCO2` (configuration not stated), for which the cytotoxicity at 10 µM was -13.4%.
Regarding `CNC(=O)N1CCC(NC(=O)c2cnn(C)c2)CC1`, the cytotoxicity at 10 µM is -1.35%.
The figure for `Cc1ccc(NC(=O)N(C)Cc2cnn(C)c2)c(C)c1` is -10.7%; for `CCS(=O)(=O)c1ccccc1N1CCC(NC(=O)NC2CCCC2)CC1` it is -16%; for `CC(C)N1CC(C(=O)NCc2ccnc(-n3cccn3)c2)CC1=O` (configuration not stated) it is -2.5%.
The figure for `CCOC(=O)CSc1nnc(C(N)CC(C)C)o1` (configuration not stated) is -8.32%.
The figure for `CC(NCc1ccc(C(N)=O)cc1)c1ccc(Cl)c(Cl)c1` (configuration not stated) is 8.8%; for `Cc1cccc(-c2c[nH]c(C3CCCN3)n2)c1` (configuration not stated) it is -11.4%.
With `CCS(=O)(=O)N1CCOC2(CCCN(Cc3ccccn3)C2)C1` (configuration not stated), the cytotoxicity at 10 µM was 5.86%.
For the compound `Cc1nc(CN2Cc3nccn3CC(CN3CCCC3)C2)cs1` (configuration not stated), the cytotoxicity at 10 µM is 2.43%.
In the case of `O=C(O)c1cc2c(nc1-c1ccncc1)CCN(C1CCOC1)CC2` (configuration not stated) it was 9.34%.
The figure for `C[C@@H]1CN(CCc2ccccc2)C[C@]12CCN(CC(=O)N(C)C)C2=O` is -4.19%; for `O=C(CC1CC1)N[C@@H]1CN(c2ncccn2)C[C@@H]2CCCO[C@@H]21` it is 9.87%; for `CN1CCN(C(=O)NC2CCCC2)Cc2cccnc21` it is -0.123%.
In the case of `O=C([C@@H]1C[C@@H]2CCN(C3CCOCC3)C[C@H]2O1)N1CCOCC1` it was 0.763%.
`CN1CCN(C(=O)c2n[nH]c3c2CN(C2CCOCC2)CC3)CC1`: the cytotoxicity at 10 µM came to 3.41%.
In the case of `O=c1occ(CN2CCCCCC2)c(O)c1CN1CCOCC1` it was -8.2%.
The figure for `CCn1cc(-n2cc3nc(N4CCCC4)[nH]cc-3c2=O)cn1` is 2.77%; for `Cc1ccc(NC(=O)N2C[C@@H]3CC[C@H]2CN(Cc2cscn2)C3)cc1` it is -7.47%.
